Experimental data taken from ChEMBL document CHEMBL1765057, “Pyrazolo[4,3-d]pyrimidine bioisostere of roscovitine: evaluation of a novel selective inhibitor of cyclin-dependent kinases with antiproliferative activity” (J Med Chem, 2011).
Activity calls are given as the source filed them. The rule behind the calls is not given here.

How the values were obtained:
[1] = tested on: U2OS; experiment: Reduction of homologous recombination in human DR-U2OS-GFP cells expressing I-SceI nuclease at 0.1 uM after 56 hrs […] relative to control; type: functional
[2] = molecular target: Cyclin-dependent kinase 2/cyclin E1 (Homo sapiens, UniProt P24941); experiment: Inhibition of human recombinant CDK2/cyclin E; type: protein-complex assay
[3] = molecular target: Cyclin-dependent kinase 5/CDK5 activator 1 (Homo sapiens, UniProt Q00535); experiment: Inhibition of human recombinant CDK5/p35; type: protein-complex assay
[4] = molecular target: Cyclin-dependent kinase 7/ cyclin H (Homo sapiens, UniProt P50613); experiment: Inhibition of human recombinant CDK7/cyclin H/MAT1; type: protein-complex assay
[5] = molecular target: CDK9/cyclin T1 (Homo sapiens, UniProt P50750); experiment: Inhibition of human recombinant CDK9/cyclin T1; type: protein-complex assay
[6] = tested on: RPMI-8226; experiment: Cell cycle arrest in human RPMI8226 cells assessed as accumulation at G2/M phase after 24 hrs using propidium iodide and BrdU staining by flow cytometry; type: functional, cell-based
Method in brief: (§1)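 Asynchronously growing RPMI-8226 multiple myeloma cells were exposed for 24 h. Cells were double-stained with propidium iodide and BrdU and analysed by flow cytometry for G1, S, G2/M and BrdU-positive fractions. The subG1 population was taken as indicative of apoptosis.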

[7] = tested on: RPMI-8226; experiment: Cell cycle arrest in human RPMI8226 cells assessed as decrease in S phase cell population after 24 hrs using propidium iodide and BrdU staining by flow cytometry; type: functional, cell-based; method in brief: as §1
[8] = tested on: U2OS; conditions: Homo sapiens, 10 uM
[9] = molecular target: T1, Retinoblastoma-associated protein (Homo sapiens) (UniProt P06400); experiment: Inhibition of retinoblastoma protein in human HT-29 cells assessed as reduction of CDK4 level at 2.5 to 40 uM after 24 hrs by immunoblotting; type: cell-based
T1 sequence (whole entry): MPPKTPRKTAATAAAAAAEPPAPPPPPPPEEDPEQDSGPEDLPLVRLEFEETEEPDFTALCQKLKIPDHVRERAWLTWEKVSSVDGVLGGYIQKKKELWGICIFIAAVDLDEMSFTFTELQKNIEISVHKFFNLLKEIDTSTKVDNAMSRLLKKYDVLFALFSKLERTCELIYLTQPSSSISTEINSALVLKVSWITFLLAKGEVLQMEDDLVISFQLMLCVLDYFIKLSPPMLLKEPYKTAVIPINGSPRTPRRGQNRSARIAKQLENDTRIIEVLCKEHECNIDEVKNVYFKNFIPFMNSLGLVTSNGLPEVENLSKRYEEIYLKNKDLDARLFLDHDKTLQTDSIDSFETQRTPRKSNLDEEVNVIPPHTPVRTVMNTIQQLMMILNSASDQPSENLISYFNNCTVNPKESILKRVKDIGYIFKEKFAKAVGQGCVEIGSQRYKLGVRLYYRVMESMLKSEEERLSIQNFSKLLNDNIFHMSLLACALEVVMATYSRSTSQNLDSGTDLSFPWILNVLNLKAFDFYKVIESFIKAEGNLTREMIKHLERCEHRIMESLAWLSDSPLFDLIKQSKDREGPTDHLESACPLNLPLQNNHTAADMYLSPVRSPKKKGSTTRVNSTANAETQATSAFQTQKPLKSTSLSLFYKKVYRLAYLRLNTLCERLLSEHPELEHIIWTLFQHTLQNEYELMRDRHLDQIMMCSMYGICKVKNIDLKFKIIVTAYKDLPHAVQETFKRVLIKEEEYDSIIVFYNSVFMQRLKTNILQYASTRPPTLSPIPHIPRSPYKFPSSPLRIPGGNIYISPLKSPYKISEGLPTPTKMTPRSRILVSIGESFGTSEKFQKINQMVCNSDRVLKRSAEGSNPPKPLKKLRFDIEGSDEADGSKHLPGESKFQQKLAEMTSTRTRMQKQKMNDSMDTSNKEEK

[10] = tested on: MCF7; experiment: Cell cycle arrest in human MCF7 cells assessed as accumulation at sub-G1 phase after 24 hrs using propidium iodide and BrdU staining by flow cytometry; type: functional, cell-based
Method in brief: (§2)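 Subconfluent MCF-7 cells were treated for 24 h at a range of concentrations. They were pulse-labelled with 10 μM BrdU for 30 min at 37 °C, then trypsinized and fixed in ice-cold 70% ethanol. DNA was denatured in 2 M HCl and neutralized with borate. Cells were stained with fluorescein anti-BrdU and with propidium iodide plus RNase A, then analysed by flow cytometry at 488 nm.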

[11] = molecular target: Glycogen synthase kinase-3 alpha (Homo sapiens) (UniProt P49840); experiment: Inhibition of human recombinant GSK3A at 10 uM
[12] = tested on: RPMI-8226; experiment: Cell cycle arrest in human RPMI8226 cells assessed as accumulation at sub-G1 phase after 24 hrs using propidium iodide and BrdU staining by flow cytometry; type: functional, cell-based; method in brief: as §1
[13] = molecular target: Cyclin-dependent kinase 7/ cyclin H (Homo sapiens) (UniProt P51946+P50613); experiment: Inhibition of human recombinant CDK7/cyclin H/MAT1 at 10 uM; type: protein-complex assay
[14] = molecular target: Ribosomal protein S6 kinase alpha-5 (Homo sapiens) (UniProt O75582); experiment: Inhibition of human recombinant MSK1 at 10 uM
[15] = molecular target: Casein kinase II (Homo sapiens) (UniProt P67870+P68400+P19784); experiment: Inhibition of human recombinant CK2 at 10 uM; type: protein-complex assay
[16] = molecular target: Glycogen synthase kinase-3 beta (Homo sapiens) (UniProt P49841); experiment: Inhibition of human recombinant GSK3B at 10 uM
[17] = tested on: MCF7; experiment: Cell cycle arrest in human MCF7 cells assessed as decrease in S phase cell population after 24 hrs using propidium iodide and BrdU staining by flow cytometry; type: functional, cell-based; method in brief: as §2
[18] = tested on: MCF7; experiment: Cell cycle arrest in human MCF7 cells assessed as reduction of actively replicating DNA level at 80 uM after 24 hrs using propidium iodide and BrdU staining by flow cytometry; type: functional, cell-based; method in brief: as §2
[19] = molecular target: Cellular tumor antigen p53 (Homo sapiens) (UniProt P04637); experiment: Induction of p53-dependent transcriptional activity in human MCF7 cells assessed as increase of p21 WAF1 level at 20 uM after 24 hrs by immunofluorescence assay; type: cell-based
[20] = molecular target: MAP kinase-activated protein kinase 5 (Homo sapiens) (UniProt Q8IW41); experiment: Inhibition of human recombinant PRAK at 10 uM
[21] = tested on: RPMI-8226; experiment: Cell cycle arrest in human RPMI8226 cells assessed as reduction of actively replicating DNA level at 80 uM after 24 hrs using propidium iodide and BrdU staining by flow cytometry; type: functional, cell-based; method in brief: as §1
[22] = molecular target: Casein kinase I isoform alpha (Homo sapiens) (UniProt P48729); experiment: Inhibition of human recombinant CK1 at 10 uM
[23] = molecular target: T1, Retinoblastoma-associated protein (Homo sapiens); experiment: Inhibition of retinoblastoma protein in human HT-29 cells assessed as reduction of cyclin A level at 2.5 to 40 uM after 24 hrs by immunoblotting; type: cell-based
[24] = tested on: MCF7; experiment: Cell cycle arrest in human MCF7 cells assessed as accumulation at G2/M phase after 24 hrs using propidium iodide and BrdU staining by flow cytometry; type: functional, cell-based; method in brief: as §2
[25] = molecular target: CDK9/cyclin T1 (Homo sapiens) (UniProt O60563+P50750); experiment: Inhibition of human recombinant CDK9/cyclin T1 at 10 uM; type: protein-complex assay
[26] = molecular target: Dual specificity mitogen-activated protein kinase kinase 1 (Homo sapiens) (UniProt Q02750); experiment: Inhibition of human recombinant MEK1 at 10 uM
Chain of Dual specificity mitogen-activated protein kinase kinase 1 (Homo sapiens) (Q02750 whole entry): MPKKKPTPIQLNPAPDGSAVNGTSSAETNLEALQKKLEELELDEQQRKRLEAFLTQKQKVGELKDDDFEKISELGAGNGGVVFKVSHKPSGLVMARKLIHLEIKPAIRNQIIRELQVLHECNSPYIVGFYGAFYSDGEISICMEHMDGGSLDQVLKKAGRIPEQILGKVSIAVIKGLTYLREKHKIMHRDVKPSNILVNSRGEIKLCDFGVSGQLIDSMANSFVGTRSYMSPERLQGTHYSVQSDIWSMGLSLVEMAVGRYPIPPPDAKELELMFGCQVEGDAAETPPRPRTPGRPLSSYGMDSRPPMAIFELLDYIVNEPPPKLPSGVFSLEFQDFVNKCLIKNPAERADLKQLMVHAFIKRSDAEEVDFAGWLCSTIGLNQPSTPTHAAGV

Chain of Glycogen synthase kinase-3 beta (Homo sapiens) (P49841 whole entry, looked up): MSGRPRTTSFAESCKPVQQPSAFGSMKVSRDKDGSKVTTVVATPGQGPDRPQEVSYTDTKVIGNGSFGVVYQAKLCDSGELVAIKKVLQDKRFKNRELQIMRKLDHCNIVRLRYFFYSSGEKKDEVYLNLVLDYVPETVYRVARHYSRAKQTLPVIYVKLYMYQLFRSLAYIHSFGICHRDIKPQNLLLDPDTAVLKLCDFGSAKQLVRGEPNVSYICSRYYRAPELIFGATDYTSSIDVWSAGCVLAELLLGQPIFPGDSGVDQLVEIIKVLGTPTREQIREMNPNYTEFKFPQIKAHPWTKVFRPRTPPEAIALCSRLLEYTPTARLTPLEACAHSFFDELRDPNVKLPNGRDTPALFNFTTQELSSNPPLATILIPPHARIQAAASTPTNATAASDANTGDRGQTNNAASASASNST
Chain of Glycogen synthase kinase-3 alpha (Homo sapiens) (P49840 2-483 limits assumed): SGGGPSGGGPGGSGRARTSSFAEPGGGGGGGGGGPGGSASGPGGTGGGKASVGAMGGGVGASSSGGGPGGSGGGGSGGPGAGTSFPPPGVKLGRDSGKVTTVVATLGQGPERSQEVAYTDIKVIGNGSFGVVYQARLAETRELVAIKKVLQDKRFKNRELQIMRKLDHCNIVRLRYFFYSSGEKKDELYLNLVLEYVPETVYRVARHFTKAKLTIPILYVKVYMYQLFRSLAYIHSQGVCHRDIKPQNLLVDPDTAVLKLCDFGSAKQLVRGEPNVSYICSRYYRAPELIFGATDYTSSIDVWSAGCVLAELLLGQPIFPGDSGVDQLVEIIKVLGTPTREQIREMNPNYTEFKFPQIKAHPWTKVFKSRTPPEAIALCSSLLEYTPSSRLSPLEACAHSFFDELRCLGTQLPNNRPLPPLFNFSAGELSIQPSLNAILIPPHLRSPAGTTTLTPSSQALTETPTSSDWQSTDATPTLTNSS
Chain of Ribosomal protein S6 kinase alpha-5 (Homo sapiens) (O75582 whole entry, looked up): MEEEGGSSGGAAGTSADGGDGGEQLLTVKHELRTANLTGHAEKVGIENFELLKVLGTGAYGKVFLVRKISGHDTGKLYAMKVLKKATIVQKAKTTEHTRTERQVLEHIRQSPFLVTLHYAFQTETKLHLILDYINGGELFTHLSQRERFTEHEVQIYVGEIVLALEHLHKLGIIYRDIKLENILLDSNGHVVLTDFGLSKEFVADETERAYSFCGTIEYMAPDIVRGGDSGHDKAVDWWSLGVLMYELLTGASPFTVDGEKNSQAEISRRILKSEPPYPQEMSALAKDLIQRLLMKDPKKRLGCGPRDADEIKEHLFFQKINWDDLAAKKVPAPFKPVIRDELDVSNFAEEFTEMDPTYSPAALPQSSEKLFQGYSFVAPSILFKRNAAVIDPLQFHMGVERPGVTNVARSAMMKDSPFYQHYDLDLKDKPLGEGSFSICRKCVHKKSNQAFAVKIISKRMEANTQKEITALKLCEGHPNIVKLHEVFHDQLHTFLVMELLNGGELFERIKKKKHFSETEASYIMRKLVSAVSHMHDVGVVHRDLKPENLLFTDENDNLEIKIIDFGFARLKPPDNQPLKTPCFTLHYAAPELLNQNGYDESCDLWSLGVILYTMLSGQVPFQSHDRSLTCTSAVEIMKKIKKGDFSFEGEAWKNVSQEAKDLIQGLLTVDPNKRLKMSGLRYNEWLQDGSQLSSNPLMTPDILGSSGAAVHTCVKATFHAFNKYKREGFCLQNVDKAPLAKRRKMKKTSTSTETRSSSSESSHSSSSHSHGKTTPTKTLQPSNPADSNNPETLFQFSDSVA
Chain of MAP kinase-activated protein kinase 5 (Homo sapiens) (Q8IW41 whole entry): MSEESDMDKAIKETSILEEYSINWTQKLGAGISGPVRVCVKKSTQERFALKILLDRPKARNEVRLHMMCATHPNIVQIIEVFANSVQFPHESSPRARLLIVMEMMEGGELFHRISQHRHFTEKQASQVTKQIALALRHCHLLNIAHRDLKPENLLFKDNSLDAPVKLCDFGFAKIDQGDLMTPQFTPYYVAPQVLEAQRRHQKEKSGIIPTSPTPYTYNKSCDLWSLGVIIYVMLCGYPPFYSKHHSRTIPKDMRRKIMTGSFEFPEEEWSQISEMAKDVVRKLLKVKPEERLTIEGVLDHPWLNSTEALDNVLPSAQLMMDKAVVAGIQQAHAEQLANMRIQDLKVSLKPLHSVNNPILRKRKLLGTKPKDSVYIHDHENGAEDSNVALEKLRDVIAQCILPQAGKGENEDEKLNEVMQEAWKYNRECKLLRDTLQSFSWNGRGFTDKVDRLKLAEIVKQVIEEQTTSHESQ
Chain of Cyclin-dependent kinase 5/CDK5 activator 1 (Q00535 whole entry): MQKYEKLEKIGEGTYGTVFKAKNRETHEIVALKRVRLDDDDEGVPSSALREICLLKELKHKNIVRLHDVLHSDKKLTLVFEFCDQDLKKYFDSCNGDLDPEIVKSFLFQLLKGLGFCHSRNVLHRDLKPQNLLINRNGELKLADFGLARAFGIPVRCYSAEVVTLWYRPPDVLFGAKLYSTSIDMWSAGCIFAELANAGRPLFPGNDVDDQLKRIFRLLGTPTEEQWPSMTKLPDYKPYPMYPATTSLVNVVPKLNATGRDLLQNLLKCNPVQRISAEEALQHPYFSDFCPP
Chain of Cyclin-dependent kinase 5/CDK5 activator 1 (Q15078 whole entry, further chain): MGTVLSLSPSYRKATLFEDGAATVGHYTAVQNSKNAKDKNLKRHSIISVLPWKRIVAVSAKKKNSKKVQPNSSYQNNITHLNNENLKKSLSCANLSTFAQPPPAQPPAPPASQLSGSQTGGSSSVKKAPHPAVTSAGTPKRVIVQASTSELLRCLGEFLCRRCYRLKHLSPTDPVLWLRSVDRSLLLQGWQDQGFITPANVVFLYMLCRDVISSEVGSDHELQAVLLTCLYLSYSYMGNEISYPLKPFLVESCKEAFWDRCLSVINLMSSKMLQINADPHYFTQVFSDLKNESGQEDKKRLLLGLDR
Chain of CDK9/cyclin T1 (O60563 whole entry): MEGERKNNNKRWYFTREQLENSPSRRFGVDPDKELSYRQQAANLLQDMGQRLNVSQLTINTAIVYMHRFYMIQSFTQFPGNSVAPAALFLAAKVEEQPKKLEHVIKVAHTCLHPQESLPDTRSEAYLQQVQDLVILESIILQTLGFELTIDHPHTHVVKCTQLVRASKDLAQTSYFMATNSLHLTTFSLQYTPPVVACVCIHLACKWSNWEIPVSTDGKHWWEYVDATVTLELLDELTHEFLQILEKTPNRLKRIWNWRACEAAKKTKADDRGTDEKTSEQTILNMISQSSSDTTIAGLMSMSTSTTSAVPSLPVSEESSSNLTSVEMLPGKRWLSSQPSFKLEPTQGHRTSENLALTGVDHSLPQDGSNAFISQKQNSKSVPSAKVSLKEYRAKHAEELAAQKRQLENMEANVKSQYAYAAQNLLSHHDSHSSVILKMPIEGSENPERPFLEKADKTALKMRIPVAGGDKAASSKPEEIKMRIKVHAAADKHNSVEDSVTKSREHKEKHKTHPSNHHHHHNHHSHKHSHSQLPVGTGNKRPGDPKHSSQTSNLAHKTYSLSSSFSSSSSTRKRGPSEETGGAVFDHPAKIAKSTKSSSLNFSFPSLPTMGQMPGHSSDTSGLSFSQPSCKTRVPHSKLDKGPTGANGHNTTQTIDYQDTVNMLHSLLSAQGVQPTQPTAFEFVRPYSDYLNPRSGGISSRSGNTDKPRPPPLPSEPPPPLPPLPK
Chain of CDK9/cyclin T1 (P50750 whole entry): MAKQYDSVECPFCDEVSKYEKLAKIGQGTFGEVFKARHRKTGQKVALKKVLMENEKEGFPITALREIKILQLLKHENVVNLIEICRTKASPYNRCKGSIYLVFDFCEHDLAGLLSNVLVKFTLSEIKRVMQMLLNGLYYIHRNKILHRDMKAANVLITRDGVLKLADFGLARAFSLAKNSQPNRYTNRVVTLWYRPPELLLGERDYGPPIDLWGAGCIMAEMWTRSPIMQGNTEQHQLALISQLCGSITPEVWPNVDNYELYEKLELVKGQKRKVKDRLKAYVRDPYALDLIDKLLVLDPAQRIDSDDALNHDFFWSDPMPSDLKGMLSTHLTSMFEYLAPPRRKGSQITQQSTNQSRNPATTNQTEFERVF
Chain of Cellular tumor antigen p53 (Homo sapiens) (P04637 whole entry, looked up): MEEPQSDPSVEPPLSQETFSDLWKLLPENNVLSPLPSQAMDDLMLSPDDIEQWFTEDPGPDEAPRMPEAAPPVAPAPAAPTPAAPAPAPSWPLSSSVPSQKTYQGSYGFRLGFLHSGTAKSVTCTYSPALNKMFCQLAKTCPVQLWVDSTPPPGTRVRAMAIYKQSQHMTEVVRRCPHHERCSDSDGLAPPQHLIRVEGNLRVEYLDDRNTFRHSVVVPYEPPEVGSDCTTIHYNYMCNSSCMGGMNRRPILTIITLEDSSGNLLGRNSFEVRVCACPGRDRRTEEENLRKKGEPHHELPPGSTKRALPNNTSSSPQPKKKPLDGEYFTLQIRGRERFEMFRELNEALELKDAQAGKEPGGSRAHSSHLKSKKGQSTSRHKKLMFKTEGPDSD

`CN1CC[C@H](c2c(O)cc(O)c3c(=O)cc(-c4ccccc4Cl)oc23)[C@H](O)C1` [ALVOCIDIB] gave an inhibition at 0.1 µM [1] of 62%.

`CC[C@H](CO)Nc1nc(NCc2ccccc2)c2n[nH]c(C(C)C)c2n1` showed an IC50 [2] of 40 nM, an IC50 [3] of 200 nM and an IC50 [4] of 160 nM. For the same compound, the IC50 [5] was 1000 nM.

With `CC[C@H](CO)Nc1nc(NCc2ccccc2)c2ncn(C(C)C)c2n1` the Activity [6] was “Active”, the Activity [7] was “Active” and the inhibition [8] was “inactive”. The inhibition [9] was “inactive”, the Activity [10] was “Active” and the inhibition [11] was 13%. For the same compound, the Activity [12] was “Active”, the inhibition [13] was 87% and the inhibition [14] was 29%. The inhibition [15] was 10%, the inhibition [16] was 25% and the Activity [17] was “Active”. For the same compound, the Activity [18] was “Active”, the Activity [19] was “Active” and the inhibition [20] was 28%. For the same compound, the Activity [21] was “Active”, the inhibition [22] was 1% and the inhibition [23] was “Active”. For the same compound, the Activity [24] was “Active”, the inhibition [25] was 87% and the inhibition [26] was 38%.
